# Measured values reported in ChEMBL document CHEMBL1944511, “Bakuchiol derivatives as novel and potent cytotoxic agents: a report” (Eur J Med Chem, 2012).
# pIC50: −log10 of the molar value.
# Tests used:
# [1] = test system: MCF7; experiment: Growth inhibition of human MCF7 cells at 50 uM after 48 hrs by sulpharhodamine B assay; assay type: functional; details: MCF7, 48 h, read-out: GI
# In short: (§1)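 This is the SRB protein-stain assay on adherent cells in RPMI-1640/MEM with 10% FCS. Each compound in DMSO (vehicle <0.2%) was applied at a single fixed concentration for 48 h. Cells were fixed with TCA and stained with SRB, and the dye was solubilised in Tris and read at 570/620 nm. Percent growth inhibition is relative to vehicle-treated controls, reported as mean ± SD of three experiments run in triplicate.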
# [2] = test system: MCF7; experiment: Growth inhibition of human MCF7 cells at 30 uM after 48 hrs by sulpharhodamine B assay; assay type: functional; details: MCF7, 48 h, read-out: GI; in short: as §1
# [3] = test system: HL-60; experiment: Induction of apoptosis in human HL60 cells assessed as increase in […] sub-G0 fraction at 30 uM by propidium iodide staining-based flow cytometric analysis (reference value: 6%); assay type: functional
# [4] = test system: IMR-32; experiment: Growth inhibition of human IMR32 cells at 20 uM after 48 hrs by sulpharhodamine B assay; assay type: functional; details: IMR-32, 48 h, read-out: GI; in short: as §1
# [5] = test system: MCF7; experiment: Cytotoxicity against human MCF7 cells after 48 hrs by sulpharhodamine B assay; assay type: functional, cell-based; details: MCF7, 48 h
# In short: (§2)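 Cells were grown in RPMI-1640/MEM with 10% FCS and penicillin/streptomycin at 37 °C under 5% CO2, then seeded and left to adhere overnight. Analogs in DMSO (vehicle <0.2%) were added at several concentrations for 48 h. Cells were fixed with cold 50% TCA, stained with 0.4% SRB in 1% acetic acid, solubilised in 10 mM Tris, and read at OD 570/620 nm. IC50 came from non-linear regression.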
# [6] = test system: PC-3; experiment: Cytotoxicity against human PC3 cells after 48 hrs by sulpharhodamine B assay; assay type: functional, cell-based; details: PC-3, 48 h; in short: as §2
# [7] = test system: PC-3; experiment: Growth inhibition of human PC3 cells at 10 uM after 48 hrs by sulpharhodamine B assay; assay type: functional; details: PC-3, 48 h, read-out: GI; in short: as §1
# [8] = test system: HL-60; experiment: Induction of apoptosis in human HL60 cells assessed as loss of mitochondrial membrane potential at 5 uM after 24 hrs by rodamine-123 staining-based flow cytometric analysis (reference value: 6%); assay type: functional
# [9] = test system: HCT-15; experiment: Growth inhibition of human HCT15 cells at 10 uM after 48 hrs by sulpharhodamine B assay; assay type: functional; details: HCT-15, 48 h, read-out: GI; in short: as §1
# [10] = test system: OVCAR-5; experiment: Growth inhibition of human OVCAR5 cells at 30 uM after 48 hrs by sulpharhodamine B assay; assay type: functional; details: OVCAR-5, 48 h, read-out: GI; in short: as §1
# [11] = test system: HL-60; experiment: Induction of apoptosis in human HL60 cells assessed as increase in […] sub-G0 fraction at 10 uM by propidium iodide staining-based flow cytometric analysis (reference value: 6%); assay type: functional
# [12] = test system: THP-1; experiment: Growth inhibition of human THP1 cells at 20 uM after 48 hrs by sulpharhodamine B assay; assay type: functional; details: THP-1, 48 h, read-out: GI
# In short: (§3)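 Cells grown in RPMI-1640/MEM with 10% FCS, penicillin/streptomycin, 37 °C, 5% CO2. Seeded in 96-well plates, allowed to adhere overnight, then exposed 48 h to analogs in DMSO (vehicle <0.2% in controls). TCA-fixed, stained with 0.4% SRB in 1% acetic acid, dye solubilized in 10 mM Tris base, OD 570 nm (ref 620 nm). Mean ± SD of three experiments run in triplicate.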
# [13] = test system: DU-145; experiment: Cytotoxicity against human DU145 cells after 48 hrs by sulpharhodamine B assay; assay type: functional, cell-based; details: DU-145, 48 h; in short: as §2
# [14] = test system: MCF7; experiment: Growth inhibition of human MCF7 cells at 5 uM after 48 hrs by sulpharhodamine B assay; assay type: functional; details: MCF7, 48 h, read-out: GI; in short: as §1
# [15] = test system: A549; experiment: Growth inhibition of human A549 cells at 10 uM after 48 hrs by sulpharhodamine B assay; assay type: functional; details: A549, 48 h, read-out: GI; in short: as §1
# [16] = test system: PC-3; experiment: Growth inhibition of human PC3 cells at 30 uM after 48 hrs by sulpharhodamine B assay; assay type: functional; details: PC-3, 48 h, read-out: GI; in short: as §3
# [17] = test system: HL-60; experiment: Cytotoxicity against human HL60 cells after 24 hrs by MTT assay; assay type: functional, cell-based; details: for pIC50: HL-60, 24 h
# In short: (§4)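 Exponentially growing HL-60 cells (1.5×10^4 per well) in 96-well plates were exposed to a range of compound concentrations in DMSO, with vehicle-only controls. MTT (2.5 mg/mL stock) was added for 3–4 h at 37 °C, and formazan was dissolved in DMSO and read at OD 570/620 nm. […] Data are mean ± SD of n = 6 wells from two experiments.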
# [18] = test system: HeLa; experiment: Growth inhibition of human HeLa cells at 50 uM after 48 hrs by sulpharhodamine B assay; assay type: functional; details: read-out: GI; in short: as §1
# [19] = test system: DU-145; experiment: Growth inhibition of human DU145 cells at 10 uM after 48 hrs by sulpharhodamine B assay; assay type: functional; details: DU-145, 48 h, read-out: GI; in short: as §1
# [20] = test system: A549; experiment: Growth inhibition of human A549 cells at 5 uM after 48 hrs by sulpharhodamine B assay; assay type: functional; details: A549, 48 h, read-out: GI; in short: as §1
# [21] = test system: MCF7; experiment: Growth inhibition of human MCF7 cells at 10 uM after 48 hrs by sulpharhodamine B assay; assay type: functional; details: MCF7, 48 h, read-out: GI; in short: as §1
# [22] = test system: THP-1; experiment: Growth inhibition of human THP1 cells at 10 uM after 48 hrs by sulpharhodamine B assay; assay type: functional; details: THP-1, 48 h, read-out: GI; in short: as §3
# [23] = test system: HCT-15; experiment: Cytotoxicity against human HCT15 cells after 48 hrs by sulpharhodamine B assay; assay type: functional, cell-based; details: HCT-15, 48 h; in short: as §2
# [24] = test system: HL-60; experiment: Induction of apoptosis in human HL60 cells assessed as loss of mitochondrial membrane potential at 30 uM after 24 hrs by rodamine-123 staining-based flow cytometric analysis; assay type: functional
# [25] = test system: HL-60; experiment: Induction of apoptosis in human HL60 cells assessed as loss of mitochondrial membrane potential at 1 uM after 24 hrs by rodamine-123 staining-based flow cytometric analysis (reference value: 6%); assay type: functional
# [26] = test system: DU-145; experiment: Growth inhibition of human DU145 cells at 5 uM after 48 hrs by sulpharhodamine B assay; assay type: functional; details: DU-145, 48 h, read-out: GI; in short: as §1
# [27] = test system: A549; experiment: Growth inhibition of human A549 cells at 50 uM after 48 hrs by sulpharhodamine B assay; assay type: functional; details: A549, 48 h, read-out: GI; in short: as §1
# [28] = test system: PC-3; experiment: Growth inhibition of human PC3 cells at 50 uM after 48 hrs by sulpharhodamine B assay; assay type: functional; details: PC-3, 48 h, read-out: GI; in short: as §3
# [29] = test system: IMR-32; experiment: Growth inhibition of human IMR32 cells at 50 uM after 48 hrs by sulpharhodamine B assay; assay type: functional; details: IMR-32, 48 h, read-out: GI; in short: as §1
# [30] = test system: OVCAR-5; experiment: Growth inhibition of human OVCAR5 cells at 50 uM after 48 hrs by sulpharhodamine B assay; assay type: functional; details: OVCAR-5, 48 h, read-out: GI; in short: as §1
# [31] = test system: HL-60; experiment: Cytotoxicity against human HL60 cells by MTT assay; assay type: functional, cell-based; details: TDE = time-dependent effect; in short: as §4
# [32] = test system: THP-1; experiment: Growth inhibition of human THP1 cells at 50 uM after 48 hrs by sulpharhodamine B assay; assay type: functional; details: THP-1, 48 h, read-out: GI; in short: as §3
# [33] = test system: PC-3; experiment: Growth inhibition of human PC3 cells at 20 uM after 48 hrs by sulpharhodamine B assay; assay type: functional; details: PC-3, 48 h, read-out: GI; in short: as §1
# [34] = test system: HL-60; experiment: Induction of apoptosis in human HL60 cells assessed as loss of mitochondrial membrane potential at 10 uM after 24 hrs by rodamine-123 staining-based flow cytometric analysis (reference value: 6%); assay type: functional
# [35] = test system: HL-60; experiment: Induction of apoptosis in human HL60 cells assessed as loss of mitochondrial membrane potential after 24 hrs by rodamine-123 staining-based flow cytometric analysis; assay type: functional, cell-based
# [36] = test system: THP-1; experiment: Cytotoxicity against human THP1 cells after 48 hrs by sulpharhodamine B assay; assay type: functional, cell-based; details: THP-1, 48 h; in short: as §2
# [37] = test system: HCT-15; experiment: Growth inhibition of human HCT15 cells at 5 uM after 48 hrs by sulpharhodamine B assay; assay type: functional; details: HCT-15, 48 h, read-out: GI; in short: as §1
SMILES,inhibition of growth at 50 µM [1] [%],inhibition of growth at 30 µM [2] [%],Activity [3] [%],inhibition of growth at 20 µM [4] [%],pIC50 [5],pIC50 [6],inhibition of growth at 10 µM [7] [%],Activity [8] [%],inhibition of growth at 10 µM [9] [%],inhibition of growth at 30 µM [10] [%],Activity [11] [%],inhibition of growth at 20 µM [12] [%],pIC50 [13],inhibition of growth at 5 µM [14] [%],inhibition of growth at 10 µM [15] [%],inhibition of growth at 30 µM [16] [%],Activity [17],pIC50 [17],inhibition of growth at 50 µM [18] [%],inhibition of growth at 10 µM [19] [%],further results
CC1C(C(C)(C)O)CCC1(C)/C=C/c1ccc(O)cc1 (stereo unspecified),79,58,68,62,4.66,4.72,35,17.9,55,55,34,76,4.85,27,40,62,Dose-dependent effect,4.74,68,50,inhibition of growth at 5 µM [20]: 32%; inhibition of growth at 10 µM [21]: 32%; inhibition of growth at 10 µM [22]: 65%; pIC50 [23]: 4.89; Activity [24]: 54%; Activity [25]: 12.4%; inhibition of growth at 5 µM [26]: 32%; inhibition of growth at 50 µM [27]: 76%; inhibition of growth at 50 µM [28]: 86%; inhibition of growth at 50 µM [29]: 85%; inhibition of growth at 50 µM [30]: 75%; Activity [31]: tde; inhibition of growth at 50 µM [32]: 93%; inhibition of growth at 20 µM [33]: 57%; Activity [34]: 31.7%; Activity [35]: Dose-dependent effect; pIC50 [36]: 5.46; inhibition of growth at 5 µM [37]: 29%
COc1ccc(/C=C/[C@](C)(/C=C/c2ccc(O)cc2)CCC=C(C)C)cc1,77,52,66,40,4.64,4.82,41,20.6,50,50,41,78,4.96,24,47,50,Dose-dependent effect,4.80,78,57,inhibition of growth at 5 µM [20]: 24%; inhibition of growth at 10 µM [21]: 37%; inhibition of growth at 10 µM [22]: 62%; pIC50 [23]: 4.89; Activity [24]: 55.4%; Activity [25]: 14.4%; inhibition of growth at 5 µM [26]: 20%; inhibition of growth at 50 µM [27]: 70%; inhibition of growth at 50 µM [28]: 93%; inhibition of growth at 50 µM [29]: 69%; inhibition of growth at 50 µM [30]: 67%; Activity [31]: tde; inhibition of growth at 50 µM [32]: 86%; inhibition of growth at 20 µM [33]: 58%; Activity [34]: 46.4%; Activity [35]: Dose-dependent effect; pIC50 [36]: 5.38; inhibition of growth at 5 µM [37]: 28%
